ChEMBL document CHEMBL1131195, “Antileishmanial chalcones: statistical design, synthesis, and three-dimensional quantitative structure-activity relationship analysis” (J Med Chem, 1998)
pIC50: −log10 of the molar value.

Columns and labels:
[1] = Inhibitory activity against phytohemagglutininin A-induced proliferation of human lymphocytes; assay type: functional
Method in brief: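 Human lymphocytes stimulated with phytohemagglutinin A were incubated in vitro with increasing concentrations of each chalcone, and inhibition of their proliferation was measured.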

Leishmania donovani [2] = test: Tested in vitro for anti-leishmanial activity against Leishmania donovani; assay type: functional, organism-based
Method in brief: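 In vitro assay using Leishmania donovani promastigotes incubated with increasing chalcone concentrations, with inhibition of parasite proliferation as the read-out.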

[3] = Inhibitory activity against phytohemagglutininin A-induced proliferation of human lymphocytes; Not tested due to low solubility; assay type: functional
Leishmania donovani [4] = test: Tested in vitro for anti-leishmanial activity against Leishmania. donovani; Not tested due to low solubility; assay type: functional, organism-based

COc1ccc(C(=O)/C=C/c2ccc(Cl)cc2Cl)c(OC)c1OC
pIC50 [1]: 5.11 | pIC50 (Leishmania donovani [2]): 5.20

COc1ccc(C(=O)/C=C/c2ccc(F)cc2F)c(OC)c1
pIC50 [1]: 4.92 | pIC50 (Leishmania donovani [2]): 4.57

CN(C)c1ccc(/C=C/C(=O)c2ccc(O)cc2)cc1
pIC50 [1]: 3.89 | pIC50 (Leishmania donovani [2]): 4.10

CCCCOc1ccc(C(=O)/C=C/c2ccc(OC)cc2OC)cc1
IC50 [3]: Not Active | pIC50 (Leishmania donovani [2]): 4.02

C=CCOc1ccc(C(=O)/C=C/c2cccc(OC)c2OC)cc1
pIC50 [1]: 4.02 | pIC50 (Leishmania donovani [2]): 4.31

O=C(/C=C/c1ccc(Oc2ccccc2)cc1)c1ccc(C2CCCCC2)cc1
IC50 [3]: Not Active | IC50 (Leishmania donovani [4]): Not Active

COc1cc(/C=C/C(=O)c2ccc([N+](=O)[O-])cc2)cc(OC)c1
pIC50 [1]: 4.70 | pIC50 (Leishmania donovani [2]): 4.80

CCCCOc1ccccc1C(=O)/C=C/c1cc(OC)cc(OC)c1
pIC50 [1]: 4.89 | pIC50 (Leishmania donovani [2]): 5.14

C=CCOc1ccc(C(=O)/C=C/c2c(OC)cccc2OC)cc1
pIC50 [1]: 4.02 | pIC50 (Leishmania donovani [2]): 4.09

COc1cccc(/C=C/C(=O)c2ccc(O)cc2)c1OC
pIC50 [1]: 4.15 | pIC50 (Leishmania donovani [2]): 4.05

COc1ccc(C(=O)/C=C/c2ccccc2[N+](=O)[O-])c(OC)c1OC
pIC50 [1]: 5.15 | pIC50 (Leishmania donovani [2]): 5.23

COc1cccc(OC)c1/C=C/C(=O)c1ccc(O)cc1
pIC50 [1]: 4.22 | pIC50 (Leishmania donovani [2]): 4.09

CN(C)c1ccc(/C=C/C(=O)c2ccc(N(C)C)cc2)cc1
IC50 [3]: Not Active | pIC50 (Leishmania donovani [2]): 4.52

CN(C)c1ccc(/C=C/C(=O)c2ccc([N+](=O)[O-])cc2)cc1
IC50 [3]: Not Active | IC50 (Leishmania donovani [4]): Not Active

COc1ccc(/C=C/C(=O)c2ccc(F)cc2F)c(OC)c1
pIC50 [1]: 4.13 | pIC50 (Leishmania donovani [2]): 4.59

COc1ccc(/C=C/C(=O)c2ccccc2O)c(OC)c1
pIC50 [1]: 3.84 | pIC50 (Leishmania donovani [2]): 4.46

COc1cc(O)ccc1/C=C/C(=O)c1ccc(N(C)C)cc1
pIC50 [1]: 3.95 | pIC50 (Leishmania donovani [2]): 4.31

COc1cc(/C=C/C(=O)c2ccccc2O)cc(OC)c1
pIC50 [1]: 5.09 | pIC50 (Leishmania donovani [2]): 5.42

COc1cc(/C=C/C(=O)c2ccc(O)cc2)cc(OC)c1
pIC50 [1]: 4.85 | pIC50 (Leishmania donovani [2]): 4.92

COc1cc(/C=C/C(=O)c2ccccc2F)cc(OC)c1
pIC50 [1]: 5.22 | pIC50 (Leishmania donovani [2]): 5.46

COc1ccc(OC)c(C(=O)/C=C/c2ccc(Cl)cc2Cl)c1
pIC50 [1]: 5.24 | pIC50 (Leishmania donovani [2]): 5.11

COc1cc(/C=C/C(=O)c2cccc(O)c2)cc(OC)c1
pIC50 [1]: 5.49 | pIC50 (Leishmania donovani [2]): 5.43

COc1ccc(/C=C/C(=O)c2ccccc2Br)c(OC)c1
pIC50 [1]: 4.46 | pIC50 (Leishmania donovani [2]): 4.85

COc1cc(OC)c(OC)cc1/C=C/C(=O)c1ccc(O)cc1
pIC50 [1]: 4.55 | pIC50 (Leishmania donovani [2]): 4.80

CCCCCCOc1ccc(C(=O)/C=C/c2ccc(OC)cc2OC)cc1
IC50 [3]: Not Active | pIC50 (Leishmania donovani [2]): 3.87

COc1ccc(/C=C/C(=O)c2ccccc2)c(OC)c1
pIC50 [1]: 4.32 | pIC50 (Leishmania donovani [2]): 4.82

C=CCOc1ccc(C(=O)/C=C/c2cc(OC)c(OC)c(OC)c2)cc1
pIC50 [1]: 4.52 | pIC50 (Leishmania donovani [2]): 4.39

COc1ccc(/C=C/C(=O)c2cccc(Br)c2)c(OC)c1
pIC50 [1]: 4.43 | pIC50 (Leishmania donovani [2]): 4.80

COc1ccc(/C=C/C(=O)c2ccccc2OC)c(OC)c1
pIC50 [1]: 4.59 | pIC50 (Leishmania donovani [2]): 4.80

CCCCOc1ccc(C(=O)/C=C/c2c(OC)cccc2OC)cc1
pIC50 (Leishmania donovani [2]): 3.98

CCCCOc1cccc(C(=O)/C=C/c2ccc(OC)cc2OC)c1
pIC50 [1]: 4.19 | pIC50 (Leishmania donovani [2]): 4.70

COc1ccc(C(=O)/C=C/c2ccc(F)c(F)c2)c(OC)c1
pIC50 [1]: 5.28 | pIC50 (Leishmania donovani [2]): 4.80

COc1cccc(C(=O)/C=C/c2ccc(OC)cc2OC)c1
pIC50 [1]: 4.38 | pIC50 (Leishmania donovani [2]): 4.74

CCCCOc1ccccc1/C=C/C(=O)c1ccc(OC)c(OC)c1OC
pIC50 [1]: 4.28 | pIC50 (Leishmania donovani [2]): 4.59

O=C(/C=C/c1ccc([N+](=O)[O-])cc1)c1ccc([N+](=O)[O-])cc1
pIC50 [1]: 4.29 | pIC50 (Leishmania donovani [2]): 4.59

COc1ccc(C(=O)/C=C/c2cccc(Oc3ccccc3)c2)c(OC)c1OC
pIC50 [1]: 4.77 | pIC50 (Leishmania donovani [2]): 5.06

CN(C)c1ccc(C(=O)/C=C/c2ccc([N+](=O)[O-])cc2)cc1
IC50 [3]: Not Active | IC50 (Leishmania donovani [4]): Not Active

COc1ccc(C(=O)/C=C/c2ccc([N+](C)(C)C)cc2)c(OC)c1OC
pIC50 [1]: 4.46 | pIC50 (Leishmania donovani [2]): 4.68

COc1ccc(C(=O)/C=C/c2cccc(N(C)C)c2)c(OC)c1OC
pIC50 [1]: 4.59 | pIC50 (Leishmania donovani [2]): 4.70

O=C(/C=C/c1ccccc1)c1ccc(F)cc1
pIC50 [1]: 4.64 | pIC50 (Leishmania donovani [2]): 4.82
